From PMC5914179 (Advanced functional materials, 2016) come the findings set out here.

Molecules are shown by their SMILES.

For one assay, the target named is thrombin (Homo sapiens, UniProt P00734). The experiment in a line: Sensor cleavage during CaCl2-activated clotting of human plasma/serum. Type of assay: biochemical. To be noted: control human plasma + CaCl2, PEG-T1Q sensor.
The target of the next assay is recombinant human MMP9 (Homo sapiens, UniProt P14780). The experiment in a line: In vitro cleavage assay. It is filed as biochemical. The settings on record: inhibitor 5 μM final, ~100 nM MMP9, PEG-M1Q 1 μM by peptide. In short, it runs like this: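 Quenched fluorogenic PEG-peptide substrate at 1 × 10^-6 M by peptide, incubated with recombinant human MMP9 (≈100 × 10^-9 M working concentration), with or without MMP inhibitor. Fluorescence dequenching monitored over time on a microplate reader.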
Sequence of recombinant human MMP9 (P14780 94-707): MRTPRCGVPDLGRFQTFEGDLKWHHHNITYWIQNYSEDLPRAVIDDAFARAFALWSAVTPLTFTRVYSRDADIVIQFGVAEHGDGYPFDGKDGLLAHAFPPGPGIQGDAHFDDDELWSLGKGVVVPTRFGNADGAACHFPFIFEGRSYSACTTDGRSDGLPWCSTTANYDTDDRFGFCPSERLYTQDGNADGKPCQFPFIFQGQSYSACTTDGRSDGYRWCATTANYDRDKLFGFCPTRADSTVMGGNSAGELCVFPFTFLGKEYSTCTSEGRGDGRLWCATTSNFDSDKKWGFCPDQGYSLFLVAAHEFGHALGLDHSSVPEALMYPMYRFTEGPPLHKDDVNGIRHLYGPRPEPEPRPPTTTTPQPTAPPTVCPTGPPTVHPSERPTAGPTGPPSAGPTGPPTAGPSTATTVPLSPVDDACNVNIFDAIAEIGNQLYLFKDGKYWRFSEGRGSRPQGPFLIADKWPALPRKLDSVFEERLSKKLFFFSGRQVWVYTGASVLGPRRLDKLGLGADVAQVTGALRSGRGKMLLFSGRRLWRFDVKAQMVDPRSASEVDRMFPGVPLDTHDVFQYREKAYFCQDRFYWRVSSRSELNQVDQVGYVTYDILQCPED

Take `CC1CNc2c(cccc2S(=O)(=O)N[C@@H](CCCNC(=N)N)C(=O)N2CC[C@@H](C)C[C@@H]2C(=O)O)C1` (some centres unmarked) [Argatroban]: at thrombin, the “effect of thrombin inhibitor on CaCl2-induced fluorescence increase of PEG-T1Q” value is “eliminated the fluorescence increase”.

For the compound `CNC(=O)[C@@H](NC(=O)[C@H](CC(C)C)[C@H](O)C(=O)NO)C(C)(C)C` [Marimastat], the “effect of MMP inhibitor on MMP9 proteolysis of PEG-M1Q” value on recombinant human MMP9 is reported as “abrogated”.
